Assay results published in ChEMBL document CHEMBL1138784, “Rational design, synthesis, and biological evaluation of bis(pyrimido[5,6,1-de]acridines) and bis(pyrazolo[3,4,5-kl]acridine-5-carboxamides) as new anticancer agents” (J Med Chem, 2004).

Assays:
Nucleic Acid = assay: Binding site preference is determined as the ratio of Poly (dA-dT)2 to Poly (dG-dC)2; type: nucleic-acid assay
How it was run: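 Ethidium displacement fluorometry at pH 7.0 (10 mM Na2HPO4, 10 mM NaH2PO4, 1 mM EDTA) with 1.26 μM ethidium bromide and 1 μM [poly(dA-dT)]2 or [poly(dG-dC)]2, 20 °C. Ex 546 nm, em 595 nm, drug added serially from a DMSO stock. Preference taken from the [AT]/[GC] ratio of C50 values, counted significant only below 0.7 or above 1.3.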

MOLT-4 [1] = assay: Percent growth of leukemia MOLT-4 cell line was determined at 10e-6 M concentration after 48 h of exposing; type: functional, Homo sapiens
How it was run: (§1)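 NCI sulforhodamine B screen. Cells seeded by growth rate, 24 h drug-free, then 48 h exposure to 10^-8, 10^-6 or 10^-5 M. Protein-stain optical density expressed as percent growth relative to untreated control (100%); negative values indicate cell kill.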

SW-620 [2] = assay: Percent growth of colon SW-620 cell line was determined at 10e-6 M concentration after 48 hr of exposing; type: functional, Homo sapiens; how it was run: as §1
[3] = Cytotoxicity against human HCT116 cancer cell line was determined after 144 hr; type: cell-based; details: HCT-116, 144 h
How it was run: (§2)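 MTT colorimetric assay. Cells seeded by growth characteristics and preincubated 24 h, then exposed to drug for 1 h or 144 h at 37 °C, 5% CO2. H460M, MKN45 and PC-3 were grown in RPMI 1640 with 10% FCS. HCT116 was grown in D-MEM with 10% FBS and 2 mM glutamine.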

786-0 [4] = assay: Percent growth of renal 786-O cell line was determined at 10e-8 M concentration after 48 h of exposing; type: functional, Homo sapiens; how it was run: as §1
OVCAR-4 [5] = assay: Percent growth of ovarian OVCAR-4 cell line was determined at 10e-8 M concentration after 48 hr of exposing; type: functional, Homo sapiens; how it was run: as §1
SNB-19 [6] = assay: Percent growth of CNS SNB-19 cell line was determined at 10e-5 M concentration after 48 hr of exposing; type: functional, Homo sapiens; how it was run: as §1
HCT-116 = assay: Cytotoxicity against human HCT116 cancer cell line was determined after 1 hr; type: functional, cell-based; details: HCT-116, 1 h; how it was run: as §2
MKN-45 = assay: Cytotoxicity against human MKN45 cancer cell line was determined after 1 hr; type: functional, cell-based; details: MKN-45, 1 h; how it was run: as §2
LoVo [7] = assay: Ratio of IC50 against sensitive LoVo cell line and that of doxorubicin resistance LoVo cell line was determined after 1 hr exposure; type: functional, Homo sapiens
[8] = Percent growth of melanoma LOX IMV1 cell line was determined at 10e-8 M concentration after 48 hr of exposing; type: functional, Homo sapiens; how it was run: as §1
SW-620 [9] = assay: Percent growth of colon SW-620 cell line was determined at 10e-8 M concentration after 48 hr of exposing; type: functional, Homo sapiens; how it was run: as §1
SW-620 [10] = assay: Percent growth of colon SW-620 cell line was determined at 10e-5 M concentration after 48 hr of exposing; type: functional, Homo sapiens; how it was run: as §1
MOLT-4 [11] = assay: Percent growth of leukemia MOLT-4 cell line was determined at 10e-5 M concentration after 48 hr of exposing; type: functional, Homo sapiens; how it was run: as §1
MCF7 [12] = assay: Percent growth of breast MCF-7 cell line was determined at 10e-5 M concentration after 48 hr of exposing; type: functional, Homo sapiens
OVCAR-4 [13] = assay: Percent growth of ovarian OVCAR-4 cell line was determined at 10e-6 M concentration after 48 hr of exposing; type: functional, Homo sapiens; how it was run: as §1
DU-145 [14] = assay: Percent growth of prostate DU-145 cell line was determined at 10e-8 M concentration after 48 h of exposing; type: functional, Homo sapiens
MCF7 [15] = assay: Percent growth of breast MCF-7 cell line was determined at 10e-8 M concentration after 48 hr of exposing; type: functional, Homo sapiens
[16] = Cytotoxicity against human PC3 cancer cell line was determined after 144 hr; type: cell-based; details: Cancer cell lines; how it was run: as §2
SNB-19 [17] = assay: Percent growth of CNS SNB-19 cell line was determined at 10e-6 M concentration after 48 hr of exposing; type: functional, Homo sapiens; how it was run: as §1
DU-145 [18] = assay: Percent growth of prostate DU-145 cell line was determined at 10e-5 M concentration after 48 hr of exposing; type: functional, Homo sapiens
[19] = Percent growth of melanoma LOX IMV1 cell line was determined at 10e-5 M concentration after 48 hr of exposing; type: functional, Homo sapiens; how it was run: as §1
NCI-H460 [20] = assay: Percent growth of lung NCI-H460 cell line was determined at 10e-6 M concentration after 48 hr of exposing; type: functional, Homo sapiens; how it was run: as §1
[21] = Cytotoxicity is determined as the concentration required to inhibit the growth of human colon adenocarcinoma (HT-29) cell line
786-0 [22] = assay: Percent growth of renal 786-O cell line was determined at 10e-6 M concentration after 48 h of exposing; type: functional, Homo sapiens; how it was run: as §1
[23] = Percent growth of melanoma LOX IMV1 cell line was determined at 10e-6 M concentration after 48 hr of exposing; type: functional, Homo sapiens; how it was run: as §1
LoVo [24] = assay: Cytotoxicity against doxorubicin resistant LoVo cell line was determined against 144 hrs; type: functional, cell-based; details: Homo sapiens
How it was run: (§3)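 MTT assay on doxorubicin-sensitive LoVo and resistant LoVo/Dx cells, 24 h preincubation, then 1 h or 144 h drug exposure at 37 °C, 5% CO2. IC50 in nM. Resistance index is IC50 on LoVo/Dx divided by IC50 on LoVo.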

NCI-H460 [25] = assay: Percent growth of lung NCI-H460 cell line was determined at 10e-8 M concentration after 48 hr of exposing; type: functional, Homo sapiens; how it was run: as §1
[26] = Cytotoxicity against human LoVo cancer cell line was determined after 144 hr; type: cell-based; how it was run: as §3
OVCAR-4 [27] = assay: Percent growth of ovarian OVCAR-4 cell line was determined at 10e-5 M concentration after 48 hr of exposing; type: functional, Homo sapiens; how it was run: as §1
SNB-19 [28] = assay: Percent growth of CNS SNB-19 cell line was determined at 10e-8 M concentration after 48 hr of exposing; type: functional, Homo sapiens; how it was run: as §1
PC-3 = assay: Cytotoxicity against human PC3 cancer cell line was determined after 1 hr; type: functional, cell-based; details: PC-3, 1 h; how it was run: as §2
MOLT-4 [29] = assay: Percent growth of leukemia MOLT-4 cell line was determined at 10e-8 M concentration after 48 hr of exposing; type: functional, Homo sapiens; how it was run: as §1
DU-145 [30] = assay: Percent growth of prostate DU-145 cell line was determined at 10e-6 M concentration after 48 hr of exposing; type: functional, Homo sapiens
LoVo [31] = assay: Cytotoxicity against doxorubicin resistant LoVo cell line was determined against 1 hour; type: functional, cell-based; details: Homo sapiens; how it was run: as §3
LoVo [32] = assay: Cytotoxicity against human LoVo cancer cell line was determined after 1 hr; type: functional, cell-based; how it was run: as §3
MCF7 [33] = assay: Percent growth of breast MCF-7 cell line was determined at 10e-6 M concentration after 48 h of exposing; type: functional, Homo sapiens
NCI-H460 [34] = assay: Percent growth of lung NCI-H460 cell line was determined at 10e-5 M concentration after 48 hr of exposing; type: functional, Homo sapiens; how it was run: as §1
786-0 [35] = assay: Percent growth of renal 786-O cell line was determined at 10e-5 M concentration after 48 hr of exposing; type: functional, Homo sapiens; how it was run: as §1

**Q.** With CN(C)CCn1c(=O)c2ccc(NCCCN(C)CCCNc3ccc4c(=O)n(CCN(C)C)c(=O)n5c6ccccc6c(=O)c3c45)c3c(=O)c4ccccc4n(c1=O)c23 as the compound, how does the Binding site preference (Nucleic Acid) read?
**A.** The Binding site preference was 25.

**Q.** And the Growth (MOLT-4 [1])?
**A.** The Growth was -26%.

**Q.** What about the Growth (SW-620 [2]) of the same compound?
**A.** The Growth was -25%.

**Q.** What about the IC50 [3] of the same compound?
**A.** Its IC50 is 0.1 nM.

**Q.** What about the Growth (786-0 [4]) of the same compound?
**A.** Its Growth is 34%.

**Q.** What about the Growth (OVCAR-4 [5]) of the same compound?
**A.** The Growth was 15%.

**Q.** What about the Growth (SNB-19 [6]) of the same compound?
**A.** Its Growth is -53%.

**Q.** And the IC50 (HCT-116)?
**A.** Its IC50 is 0.72 nM.

**Q.** What about the IC50 (MKN-45) of the same compound?
**A.** Its IC50 is 0.01 nM.

**Q.** And the Resistance index (LoVo [7])?
**A.** Its Resistance index is 2.1.

**Q.** What about the Growth [8] of the same compound?
**A.** Its Growth is 25%.

**Q.** What about the Growth (SW-620 [9]) of the same compound?
**A.** The Growth was 26%.

**Q.** And the Growth (SW-620 [10])?
**A.** Its Growth is -89%.

**Q.** What about the Growth (MOLT-4 [11]) of the same compound?
**A.** Its Growth is -71%.

**Q.** And the Growth (MCF7 [12])?
**A.** The Growth was -96%.

**Q.** And the Growth (OVCAR-4 [13])?
**A.** The Growth was -53%.

**Q.** What about the Growth (DU-145 [14]) of the same compound?
**A.** Its Growth is 37%.

**Q.** What about the Growth (MCF7 [15]) of the same compound?
**A.** The Growth was 31%.

**Q.** And the IC50 [16]?
**A.** Its IC50 is 1.6 nM.

**Q.** And the Growth (SNB-19 [17])?
**A.** The Growth was 7%.

**Q.** What about the Growth (DU-145 [18]) of the same compound?
**A.** Its Growth is -98%.

**Q.** What about the Growth [19] of the same compound?
**A.** The Growth was -82%.

**Q.** And the Growth (NCI-H460 [20])?
**A.** Its Growth is -22%.

**Q.** And the IC50 [21]?
**A.** Its IC50 is less than 0.1 nM.

**Q.** And the Growth (786-0 [22])?
**A.** Its Growth is 4%.

**Q.** What about the Growth [23] of the same compound?
**A.** Its Growth is -43%.

**Q.** And the IC50 (LoVo [24])?
**A.** Its IC50 is 3.1 nM.

**Q.** What about the Growth (NCI-H460 [25]) of the same compound?
**A.** Its Growth is 13%.

**Q.** And the IC50 [26]?
**A.** The IC50 was 0.31 nM.

**Q.** What about the Growth (OVCAR-4 [27]) of the same compound?
**A.** Its Growth is -77%.

**Q.** And the Growth (SNB-19 [28])?
**A.** Its Growth is 32%.

**Q.** And the IC50 (PC-3)?
**A.** The IC50 was 4.1 nM.

**Q.** What about the Growth (MOLT-4 [29]) of the same compound?
**A.** Its Growth is 9%.

**Q.** What about the Growth (DU-145 [30]) of the same compound?
**A.** The Growth was -13%.

**Q.** What about the IC50 (LoVo [31]) of the same compound?
**A.** Its IC50 is 11 nM.

**Q.** And the IC50 (LoVo [32])?
**A.** The IC50 was 5.2 nM.

**Q.** And the Growth (MCF7 [33])?
**A.** The Growth was 0%.

**Q.** And the Growth (NCI-H460 [34])?
**A.** Its Growth is -95%.

**Q.** And the Growth (786-0 [35])?
**A.** Its Growth is -100%.
